Article PMC5400702 (European journal of nuclear medicine and molecular imaging, 2017)
Several values for one entry are separate records, joined by “and”; a condition that tells them apart may be missing. Equal values may be shown once. Read-outs that look alike come from different tables or passages of the source.

Assays:
α7 nAChRs [1] = target: T1, α7 nAChRs (Macaca mulatta, UniProt Q866A2); test: [18F]ASEM PET blocking scans with nicotine, varenicline and cold ASEM; conditions: for receptor occupancy: Lassen plot
T1 sequence (Q866A2 23-502): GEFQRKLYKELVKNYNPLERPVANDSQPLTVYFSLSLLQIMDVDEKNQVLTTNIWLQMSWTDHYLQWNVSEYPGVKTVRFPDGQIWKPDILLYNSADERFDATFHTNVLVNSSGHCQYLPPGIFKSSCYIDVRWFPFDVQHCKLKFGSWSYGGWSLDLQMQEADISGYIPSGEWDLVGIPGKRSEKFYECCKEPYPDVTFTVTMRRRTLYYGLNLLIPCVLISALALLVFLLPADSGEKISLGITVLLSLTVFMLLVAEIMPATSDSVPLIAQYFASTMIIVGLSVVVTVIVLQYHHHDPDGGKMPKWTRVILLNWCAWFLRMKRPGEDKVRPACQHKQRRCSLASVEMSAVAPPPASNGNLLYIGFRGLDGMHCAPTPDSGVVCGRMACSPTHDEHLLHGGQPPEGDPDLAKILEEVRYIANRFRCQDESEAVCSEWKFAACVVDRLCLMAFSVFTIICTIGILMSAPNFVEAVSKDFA

[2] = assay type: in vivo, Macaca mulatta; conditions: arterial plasma, 120 min post-injection, averaged across subjects, rhesus monkey
α7 nAChRs [3] = target: T2, α7 nAChRs (Homo sapiens, UniProt P36544); test: [18F]ASEM PET imaging in human brain, kinetic modeling and test-retest; assay type: in vivo; conditions: for K1 / VT / VT/fp: humans n=6; for VT TRV / VT/fp TRV: humans n=4
T2 sequence (P36544 23-502): as the sequence (Q866A2 23-502) above, with S171N, K186R, M373V, A376V counted along it

α7 nAChRs [4] = target: T1, α7 nAChRs; assay type: in vivo; conditions: 2TCM, rhesus monkey; for K1: average across all subjects and gray matter regions
Plasma free fraction [5] = assay type: in vitro ADME, human
α7 nAChRs [6] = target: T2, α7 nAChRs; conditions: two subjects, initial [18F]ASEM human study ref 11; cited from earlier work
Plasma free fraction [7] = assay type: in vitro ADME, Macaca mulatta; conditions: rhesus monkey plasma, ultrafiltration
In short: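 Plasma from arterial samples of anesthetized rhesus monkeys during radiotracer PET scans was tested. Free fraction was measured by ultrafiltration in triplicate for each scan.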

[8] = Parent [18F]ASEM in human arterial plasma; assay type: in vivo; conditions: for parent [18F]ASEM fraction of radioactivity in plasma: human arterial plasma
In short: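 Six healthy volunteers (5 M, 1 F; 26–51 y) received 317±87 MBq radiotracer as a 1-min slow bolus into a forearm vein. Manual radial-artery samples were taken over 180 min post-injection. Plasma was analysed by HPLC for parent fraction, giving the metabolite-corrected arterial input function, expressed as SUV.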

α7 nAChRs [9] = conditions: full agonist ref 16, 17; cited from earlier work
[10] = 0.24 mg/kg nicotine, averaged across regions, one value per animal (two animals)
[11] = 0.33 mg/kg varenicline, one value per animal (two animals)

Which “change of [18F]ASEM VT” value (α7 nAChRs [1]; [10]) does the source give for `CN1CCC[C@H]1c1cccnc1` [nicotine] here?
Its value is −0.1±6.7% and 5.3±9.1%.

And the “change of [18F]ASEM VT/fP” value (α7 nAChRs [1]; [10])?
Its value is −7.2±6.2% and −3.0±8.4%.

Which results are given for `O=S1(=O)c2cc(N3CCN4CCC3CC4)ccc2-c2cccc(F)c21` [ASEM]?
receptor occupancy (α7 nAChRs [1]; 0.67 mg/kg cold ASEM, one animal): 18.8% and 19%; receptor occupancy (α7 nAChRs [1]; 1.24 mg/kg cold ASEM, two animals): 36.7% and 40.2% and 37–40%

What does the source list for `O=S1(=O)c2cc(N3CCN4CCC3CC4)ccc2-c2cccc([18F])c21` [[^18F]ASEM]?
VND (α7 nAChRs [1]; estimated from Lassen plots, one value per animal (two animals)): 25.3 mL/cm^3 and 16.0 mL/cm^3; parent fraction of total plasma radioactivity [2]: 16%; K1 (α7 nAChRs [3]; 1TCM, Caudate): 0.33±0.03 mL/cm^3 per min; VT (α7 nAChRs [3]; 1TCM, Caudate): 22.4±3.9 mL/cm^3; K1 (α7 nAChRs [3]; 1TCM, Cerebellum): 0.36±0.08 mL/cm^3 per min; VT (α7 nAChRs [3]; 1TCM, Cerebellum): 20.0±3.2 mL/cm^3; K1 (α7 nAChRs [3]; 1TCM, Frontal Cortex): 0.35±0.07 mL/cm^3 per min; VT (α7 nAChRs [3]; 1TCM, Frontal Cortex): 24.7±3.0 mL/cm^3; K1 (α7 nAChRs [3]; 1TCM, Hippocampus): 0.26±0.04 mL/cm^3 per min; VT (α7 nAChRs [3]; 1TCM, Hippocampus): 21.7±2.3 mL/cm^3; K1 (α7 nAChRs [3]; 1TCM, Occipital Cortex): 0.37±0.06 mL/cm^3 per min; VT (α7 nAChRs [3]; 1TCM, Occipital Cortex): 25.6±3.1 mL/cm^3; K1 (α7 nAChRs [3]; 1TCM, Putamen): 0.39±0.10 mL/cm^3 per min; VT (α7 nAChRs [3]; 1TCM, Putamen): 25.8±3.6 mL/cm^3; VT (α7 nAChRs [3]; 1TCM, Temporal Cortex): 26.1±3.7 mL/cm^3; K1 (α7 nAChRs [3]; 1TCM, Thalamus): 0.38±0.08 mL/cm^3 per min; VT (α7 nAChRs [3]; 1TCM, Thalamus): 26.6±3.3 mL/cm^3; underestimation of VT with truncated data (α7 nAChRs [3]; 60 min of data vs 180 min, humans): 7.4±5.1%; underestimation of VT with truncated data (α7 nAChRs [3]; 90 min of data vs 180 min, humans): 5.5±3.8%; underestimation of VT with truncated data (α7 nAChRs [3]; 120 min of data vs 180 min, humans): 4.2±2.6%; test-retest variability of VT (α7 nAChRs [3]; MA1, 120 min of data, four human subjects, all regions): 11.7±9.8%; VT TRV (α7 nAChRs [3]; MA1, Caudate): 12.5±8.1%; VT/fp TRV (α7 nAChRs [3]; MA1, Caudate): 6.8±7.4%; VT (α7 nAChRs [3]; MA1, Caudate): 21.6±2.6 mL/cm^3; VT/fp (α7 nAChRs [3]; MA1, Caudate): 288±72 mL/cm^3; VT TRV (α7 nAChRs [3]; MA1, Cerebellum): 13.4±7.6%; VT/fp TRV (α7 nAChRs [3]; MA1, Cerebellum): 7.8±6.2%; VT (α7 nAChRs [3]; MA1, Cerebellum): 19.6±2.5 mL/cm^3; VT/fp (α7 nAChRs [3]; MA1, Cerebellum): 259±57 mL/cm^3; VT TRV (α7 nAChRs [3]; MA1, Frontal Cortex): 11.0±11.4%; VT/fp TRV (α7 nAChRs [3]; MA1, Frontal Cortex): 10.2±7.7%; VT (α7 nAChRs [3]; MA1, Frontal Cortex): 24.6±2.7 mL/cm^3; VT/fp (α7 nAChRs [3]; MA1, Frontal Cortex): 326±66 mL/cm^3; VT TRV (α7 nAChRs [3]; MA1, Hippocampus): 10.9±8.4%; VT/fp TRV (α7 nAChRs [3]; MA1, Hippocampus): 8.0±7.8%; VT (α7 nAChRs [3]; MA1, Hippocampus): 21.7±2.1 mL/cm^3; VT/fp (α7 nAChRs [3]; MA1, Hippocampus): 287±58 mL/cm^3; VT TRV (α7 nAChRs [3]; MA1, Occipital Cortex): 10.5±10.5%; VT/fp TRV (α7 nAChRs [3]; MA1, Occipital Cortex): 9.9±8.4%; VT (α7 nAChRs [3]; MA1, Occipital Cortex): 25.7±2.7 mL/cm^3; VT/fp (α7 nAChRs [3]; MA1, Occipital Cortex): 339±70 mL/cm^3; VT TRV (α7 nAChRs [3]; MA1, Putamen): 12.0±8.1%; VT/fp TRV (α7 nAChRs [3]; MA1, Putamen): 7.8±7.5%; VT (α7 nAChRs [3]; MA1, Putamen): 25.4±3.0 mL/cm^3; VT/fp (α7 nAChRs [3]; MA1, Putamen): 335±66 mL/cm^3; VT TRV (α7 nAChRs [3]; MA1, Temporal Cortex): 11.8±10.1%; VT/fp TRV (α7 nAChRs [3]; MA1, Temporal Cortex): 9.1±7.8%; VT (α7 nAChRs [3]; MA1, Temporal Cortex): 25.8±3.2 mL/cm^3; VT/fp (α7 nAChRs [3]; MA1, Temporal Cortex): 342±75 mL/cm^3; VT TRV (α7 nAChRs [3]; MA1, Thalamus): 11.0±6.4%; VT/fp TRV (α7 nAChRs [3]; MA1, Thalamus): 6.9±7.8%; VT (α7 nAChRs [3]; MA1, Thalamus): 25.9±2.9 mL/cm^3; VT/fp (α7 nAChRs [3]; MA1, Thalamus): 343±75 mL/cm^3; test-retest variation of VT/fP (α7 nAChRs [3]; MA1, four human subjects, all regions): 9.3±7.3%; peak SUV in brain (α7 nAChRs [3]; human brain): 3.0–4.5 SUV; time of peak radioactivity concentration in brain (α7 nAChRs [3]; human brain, post-injection): 20 to 30 min; pharmacological effects following administration (α7 nAChRs [3]; humans, administered mass 132±185 ng): No detectable pharmacological effects; VT higher than previously reported values (α7 nAChRs [3]; humans, compared with ref 11): roughly 15%; K1 (α7 nAChRs [4]): 0.59±0.14 mL/cm^3·min^−1; k2 (α7 nAChRs [4]): 0.022 ± 0.010 min⁻¹; test-retest variation of plasma free fraction (fP) (Plasma free fraction [5]; four human subjects): −5.3±18.0%; fP (Plasma free fraction [5]; human plasma): 7.7±1.3%; test-retest variability of VT (α7 nAChRs [6]): 10.8±5.1%; free fraction (fP) in plasma (Plasma free fraction [7]): 14.9±1.1%; parent [18F]ASEM fraction of radioactivity in plasma ([8]; 60 min after injection): 27.5±7.9%; parent [18F]ASEM fraction of radioactivity in plasma ([8]; 180 min post-injection): 8.8±1.6%; time of peak of parent [18F]ASEM curve in arterial plasma ([8]; humans): 1.25 min; SUV of parent [18F]ASEM curve in arterial plasma at end of scans ([8]; humans, 180 min post-injection): 0.47±0.08 SUV; peak SUV of parent [18F]ASEM curve in arterial plasma ([8]; humans, at 1.25 min): 4.4±1.2 SUV

Which “parent fraction of total plasma radioactivity” value [2] does the source give for `O=S1(=O)c2ccc([18F])cc2-c2ccc(N3CCN4CCC3CC4)cc21` [[^18F]DBT-10] here?
The value was 30%.

What about the K1 (α7 nAChRs [4]) of the same molecule?
The K1 was 0.66±0.11 mL/cm^3·min^−1.

What about the k2 (α7 nAChRs [4]) of the same molecule?
Its k2 is 0.024 ± 0.010 min⁻¹.

And the “free fraction (fP) in plasma” value (Plasma free fraction [7])?
Its value is 18.3±3.9%.

What does the source list for `c1cnc2cc3c(cc2n1)[C@@H]1CNC[C@H]3C1` [varenicline]?
Ki (α7 nAChRs [9]): 322 nM; change of [18F]ASEM VT (α7 nAChRs [1]; [11]): −2.6±6.2% and 5.2±16.9%; change of [18F]ASEM VT/fP (α7 nAChRs [1]; [11]): −1.6±5.5% and −5.4±15.2%
